In ChEMBL document CHEMBL1144480, “Study on the substituents' effects of a series of synthetic chalcones against the yeast Candida albicans” (2007):
In brackets after ≈: the same amount, converted by molar mass. Activity calls are given as the source filed them. No cut-off for these calls is given here.

How the values were obtained:
Candida albicans [1] = test: Antifungal activity against Candida albicans Berhaut 62I after 24 hrs; type: functional
Summary of the method: (§1)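 Serial dilutions of each chalcone in meat-pepton broth in tubes; inoculum 10⁵ cells/ml; 37 °C, 24 h. MIC taken as the lowest dilution with no visible growth against inoculated drug-free broth. Tubes without visible growth streaked onto meat-pepton agar, 37 °C, 24 h, and checked for growth.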

Candida albicans [2] = test: Growth inhibition of Candida albicans Berhaut 62I by agar cup method; type: functional
Summary of the method: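 Each well received 100 µl of sample dissolved in 96% EtOH. Pre-diffusion at 4 °C for 2 h, then 37 °C for 48 h. Read-out was inhibitory zone diameter, with ≥15 mm initially counted as active. Pure solvent served as control.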

Candida albicans [3] = test: Antifungal activity against Candida albicans Berhaut 62I in meat-pepton broth; type: functional; summary of the method: as §1
Candida albicans [4] = test: Antifungal activity against Candida albicans Berhaut 62I at 2000 ug/ml; type: functional, organism-based
[5] = Candida albicans, Berhaut 62I, read-out: MIC

Structure (SMILES) | MIC (Candida albicans [1]) | inhibition zone (IZ) (Candida albicans [2]) | MIC (Candida albicans [3]; [5]) | MIC (Candida albicans [3]) | Activity (Candida albicans [4])
O=C(/C=C/c1cccc(O)c1)c1ccccc1 [3-HYDROXY CHALCONE] | 250 µg/mL (≈ 1110 µM) | 17 mm | 250 µg/mL (≈ 1110 µM) | – | –
O=C(/C=C/c1ccc2c(c1)OCO2)c1ccc(Cl)cc1 | 500 µg/mL (≈ 1740 µM) | 0 mm | 62.5 µg/mL (≈ 218 µM) | – | –
O=C(/C=C/c1ccccc1)c1ccccc1 [CHALCONE] | 125 µg/mL (≈ 600 µM) | 30 mm | 125 µg/mL (≈ 600 µM) | – | –
COc1cc(C(=O)/C=C/c2ccc(Cl)cc2)cc(OC)c1OC | 500 µg/mL (≈ 1500 µM) | 0 mm | 500 µg/mL (≈ 1500 µM) | – | –
COc1ccc(/C=C/C(=O)c2ccc(Cl)cc2)cc1 | 500 µg/mL (≈ 1830 µM) | 0 mm | 500 µg/mL (≈ 1830 µM) | – | –
CN(C)c1ccc(/C=C/C(=O)c2ccc(Cl)cc2)cc1 | 500 µg/mL (≈ 1750 µM) | 0 mm | 500 µg/mL (≈ 1750 µM) | – | –
COc1ccc(/C=C/C(=O)c2ccc(Cl)cc2)cc1OC | 500 µg/mL (≈ 1650 µM) | 0 mm | 62.5 µg/mL (≈ 206 µM) | 62.5 µg/mL (≈ 206 µM) | –
O=C(/C=C/c1ccccc1O)c1ccc(Cl)cc1 | 62.5 µg/mL (≈ 242 µM) | 16 mm | 62.5 µg/mL (≈ 242 µM) | – | –
COc1ccc(/C=C/C(=O)c2ccccc2)cc1 [4-METHOXY CHALCONE] | 500 µg/mL (≈ 2100 µM) | 0 mm | 500 µg/mL (≈ 2100 µM) | – | –
Cc1ccc(/C=C/C(=O)c2ccccc2)cc1 | 500 µg/mL (≈ 2250 µM) | 0 mm | 500 µg/mL (≈ 2250 µM) | – | –
COc1cccc(/C=C/C(=O)c2ccccc2)c1O | 62.5 µg/mL (≈ 246 µM) | 12 mm | 62.5 µg/mL (≈ 246 µM) | – | –
COc1cc(/C=C/C(=O)c2ccc(Cl)cc2)cc(OC)c1OC | 500 µg/mL (≈ 1500 µM) | 0 mm | 62.5 µg/mL (≈ 188 µM) | – | –
O=C(/C=C/c1ccc([N+](=O)[O-])cc1)c1ccccc1 | 250 µg/mL (≈ 987 µM) | 17 mm | 250 µg/mL (≈ 987 µM) | – | –
COc1cc(C(=O)/C=C/c2ccc(C#N)cc2)cc(OC)c1OC | 500 µg/mL (≈ 1550 µM) | 0 mm | 500 µg/mL (≈ 1550 µM) | – | –
O=C(/C=C/c1ccccc1)c1ccc(Cl)cc1 | 500 µg/mL (≈ 2060 µM) | 0 mm | 500 µg/mL (≈ 2060 µM) | – | –
COc1cc(C(=O)/C=C/c2ccc(NC(C)=O)cc2)cc(OC)c1OC | 500 µg/mL (≈ 1410 µM) | 0 mm | 500 µg/mL (≈ 1410 µM) | – | –
O=C(/C=C/c1ccc([N+](=O)[O-])cc1)c1ccc(Cl)cc1 | 250 µg/mL (≈ 869 µM) | 15 mm | 250 µg/mL (≈ 869 µM) | – | –
O=C(/C=C/c1ccc(Cl)cc1)c1ccc(Cl)cc1 [4',4-DICHLOROCHALCONE] | 500 µg/mL (≈ 1800 µM) | 0 mm | 500 µg/mL (≈ 1800 µM) | – | –
O=C(/C=C/c1ccc2c(c1)OCO2)c1ccccc1 | – | – | 62.5 µg/mL (≈ 248 µM) | – | –
Cc1ccc(/C=C/C(=O)c2ccc(Cl)cc2)cc1 | 500 µg/mL (≈ 1950 µM) | 0 mm | 500 µg/mL (≈ 1950 µM) | – | –
O=C(/C=C/c1ccccc1O)c1ccccc1 | 31.2 µg/mL (≈ 139 µM) | 21 mm | 31.2 µg/mL (≈ 139 µM) | – | –
COc1cc(/C=C/C(=O)c2ccc(Cl)cc2)ccc1O | 250 µg/mL (≈ 866 µM) | 19 mm | 62.5 µg/mL (≈ 216 µM) | – | –
COc1cccc(/C=C/C(=O)c2ccc(Cl)cc2)c1 | 500 µg/mL (≈ 1830 µM) | 15 mm | 62.5 µg/mL (≈ 229 µM) | – | –

Structure (SMILES) | MIC (Candida albicans [1]) | inhibition zone (IZ) (Candida albicans [2]) | MIC (Candida albicans [3]; [5]) | MIC (Candida albicans [3]) | Activity (Candida albicans [4])
COc1ccc(/C=C/C(=O)c2ccc(Cl)cc2)cc1O | 500 µg/mL (≈ 1730 µM) | 0 mm | 500 µg/mL (≈ 1730 µM) | – | –
O=C(/C=C/c1ccc(O)c(O)c1)c1ccccc1 | 62.5 µg/mL (≈ 260 µM) | 15 mm | 62.5 µg/mL (≈ 260 µM) | – | –
O=C(/C=C/c1ccc(O)cc1)c1ccccc1 [4-HYDROXYCHALCONE] | 62.5 µg/mL (≈ 279 µM) | 15 mm | 62.5 µg/mL (≈ 279 µM) | – | –
COc1ccc(/C=C/C(=O)c2cc(OC)c(OC)c(OC)c2)cc1 | 500 µg/mL (≈ 1520 µM) | 0 mm | 500 µg/mL (≈ 1520 µM) | – | –
CC(=O)Nc1ccc(/C=C/C(=O)c2ccccc2)cc1 | 500 µg/mL (≈ 1880 µM) | 0 mm | 500 µg/mL (≈ 1880 µM) | – | –
COc1cc(C(=O)/C=C/c2ccc(C)cc2)cc(OC)c1OC | 500 µg/mL (≈ 1600 µM) | 0 mm | 500 µg/mL (≈ 1600 µM) | – | –
COc1cc(/C=C/C(=O)c2ccc(Cl)cc2)cc(OC)c1O | 125 µg/mL (≈ 392 µM) | 15 mm | 62.5 µg/mL (≈ 196 µM) | – | –
O=C(/C=C/c1ccc(O)c(O)c1)c1ccc(Cl)cc1 | 62.5 µg/mL (≈ 228 µM) | 14 mm | 62.5 µg/mL (≈ 228 µM) | – | –
COc1cccc(/C=C/C(=O)c2cc(OC)c(OC)c(OC)c2)c1 | – | – | 62.5 µg/mL (≈ 190 µM) | – | –
COc1ccc(/C=C/C(=O)c2ccccc2)cc1O | 500 µg/mL (≈ 1970 µM) | 0 mm | 500 µg/mL (≈ 1970 µM) | – | –
O=C(/C=C/c1ccccc1)/C=C/c1ccccc1 | – | – | – | – | inactive
O=C(/C=C/c1ccc(Cl)cc1)c1ccccc1 [4-CHLORO CHALCONE] | 500 µg/mL (≈ 2060 µM) | 0 mm | 500 µg/mL (≈ 2060 µM) | – | –
CC(=O)Nc1ccc(/C=C/C(=O)c2ccc(Cl)cc2)cc1 | 500 µg/mL (≈ 1670 µM) | 0 mm | 500 µg/mL (≈ 1670 µM) | – | –
O=C(/C=C/c1cccc(O)c1)c1ccc(Cl)cc1 | 125 µg/mL (≈ 483 µM) | 20 mm | 125 µg/mL (≈ 483 µM) | – | –
COc1cccc(/C=C/C(=O)c2ccc(Cl)cc2)c1O | 500 µg/mL (≈ 1730 µM) | 0 mm | 500 µg/mL (≈ 1730 µM) | – | –
O=C(/C=C/C=C/c1ccccc1)c1ccccc1 | – | – | – | – | inactive
COc1cc(C(=O)/C=C/c2ccccc2)cc(OC)c1OC | 500 µg/mL (≈ 1680 µM) | 0 mm | 500 µg/mL (≈ 1680 µM) | – | –
N#Cc1ccc(/C=C/C(=O)c2ccc(Cl)cc2)cc1 | 250 µg/mL (≈ 934 µM) | 23 mm | 250 µg/mL (≈ 934 µM) | – | –
COc1cc(C(=O)/C=C/c2ccc(N(C)C)cc2)cc(OC)c1OC | 500 µg/mL (≈ 1460 µM) | 0 mm | 500 µg/mL (≈ 1460 µM) | – | –
O=C(/C=C/c1ccc(O)cc1)c1ccc(Cl)cc1 | 62.5 µg/mL (≈ 242 µM) | 21 mm | 62.5 µg/mL (≈ 242 µM) | – | –
N#Cc1ccc(/C=C/C(=O)c2ccccc2)cc1 | 250 µg/mL (≈ 1070 µM) | 17 mm | 250 µg/mL (≈ 1070 µM) | – | –
O=C(/C=C/C=C/c1ccccc1)/C=C/C=C/c1ccccc1 | – | – | – | – | inactive
CN(C)c1ccc(/C=C/C(=O)c2ccccc2)cc1 | 500 µg/mL (≈ 1990 µM) | 0 mm | 500 µg/mL (≈ 1990 µM) | – | –
